# Assay results reported in article PMC9796011 (Journal of Gastroenterology and Hepatology, 2022).
# Experiments:
# [1] = tested on: patients with biologic‐resistant CD; experiment: Phase 2a trial: Crohn's disease activity index; type: in vivo, human; settings: 10 + 15 ng/kg/min groups pooled, mean ± SD
# Outline: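 Patients (n = 24) were randomized 1:1:1 in blocks of three to placebo or 10 or 15 ng/kg/min test compound, infused 8 h/day for 7 days alongside ongoing biologic. Doctors scored CDAI by questionnaire at baseline and at 4, 6, 8, 16 and 24 weeks. Response was a drop of ≥50 points; remission was CDAI ≤150. Changes are mean ± SD, compared by t-test/ANOVA and, over 0–24 weeks, by a mixed-effects model.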
# [2] = tested on: patients with biologic‐resistant CD; experiment: CRP, fecal calprotectin and FIT; type: in vivo, human; settings: CRP at 2, 4, 8 weeks; fecal calprotectin and FIT at 1 week; data not shown
# Outline: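 Adults with biologic-resistant CD at 16 Japanese centres were randomized 1:1:1 to placebo or 10 or 15 ng/kg/min of test compound, infused 8 h/day for 7 days from the day of biologic dosing. CRP was measured at 2, 4 and 8 weeks. Stool was collected before dosing and on day 8 for fecal calprotectin (fluorescence enzyme immunoassay) and FIT by a commercial lab. Groups were compared by t-test and ANOVA with Fisher's test.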
# [3] = Plasma concentration of adrenomedullin; type: in vivo; settings: human, intravenous
# Outline: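 Blood was drawn before and at 4, 8 and 10 h after the start of the 8-h infusion (10 or 15 ng/kg/min) on days 1 and 7, and at 4 and 8 weeks. Test compound was measured by automated ELISA. Cmax and Tmax were read directly from the data; AUC was computed over 0–10 h. Values are mean ± SD.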
# [4] = tested on: patients with biologic‐resistant CD; experiment: Safety evaluation: adverse events, vital signs; type: in vivo, human
# Outline: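 All 24 patients, hospitalized for the 7-day infusion of placebo or 10 or 15 ng/kg/min test compound (8 h/day), were assessed for AEs and SAEs throughout the study. Vital signs, blood and urine tests and 12-lead ECG were taken at set times after dosing, with screening within 2 weeks before therapy. Patients with systolic BP <90 mmHg or pulse <45 bpm were excluded.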
# [5] = Trough level of infliximab; type: in vivo, human; settings: CD patients; 4 and 8 weeks vs day 1
# Outline: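 Serum was collected immediately before each biologic dose. Infliximab trough levels were measured by ELISA at a contract lab in patients given placebo or 10 or 15 ng/kg/min test compound, infused 8 h/day for 7 days starting on the day of biologic dosing; changes were assessed at 8 weeks.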
# Crohn's disease = settings: cited from earlier work
compound,measurement,setting,value
CC[C@H](C)[C@H](NC(=O)[C@H](CCC(N)=O)NC(=O)[C@H](Cc1c[nH]cn1)NC(=O)[C@H](C)NC(=O)[C@H](CC(C)C)NC(=O)[C@H](CCCCN)NC(=O)[C@H](CCC(N)=O)NC(=O)[C@@H](NC(=O)[C@@H](NC(=O)[C@@H]1CSSC[C@H](NC(=O)CNC(=O)[C@H](Cc2ccccc2)NC(=O)[C@H](CO)NC(=O)[C@H](CCCNC(=N)N)NC(=O)[C@H](CC(C)C)NC(=O)CNC(=O)[C@H](CCC(N)=O)NC(=O)[C@H](Cc2ccccc2)NC(=O)[C@H](CC(N)=O)NC(=O)[C@H](CC(N)=O)NC(=O)[C@H](CCSC)NC(=O)[C@H](CO)NC(=O)[C@H](CCC(N)=O)NC(=O)[C@H](CCCNC(=N)N)NC(=O)[C@@H](N)Cc2ccc(O)cc2)C(=O)N[C@@H](CCCNC(=N)N)C(=O)N[C@@H](Cc2ccccc2)C(=O)NCC(=O)N[C@@H]([C@@H](C)O)C(=O)N1)[C@@H](C)O)C(C)C)C(=O)N[C@@H](Cc1ccc(O)cc1)C(=O)N[C@@H](CCC(N)=O)C(=O)N[C@@H](Cc1ccccc1)C(=O)N[C@H](C(=O)N[C@@H](CC(=O)O)C(=O)N[C@@H](CCCCN)C(=O)N[C@@H](CC(=O)O)C(=O)N[C@@H](CCCCN)C(=O)N[C@@H](CC(=O)O)C(=O)N[C@@H](CC(N)=O)C(=O)N[C@H](C(=O)N[C@@H](C)C(=O)N1CCC[C@H]1C(=O)N[C@@H](CCCNC(=N)N)C(=O)N[C@@H](CO)C(=O)N[C@@H](CCCCN)C(=O)N[C@H](C(=O)N[C@@H](CO)C(=O)N1CCC[C@H]1C(=O)N[C@@H](CCC(N)=O)C(=O)NCC(=O)N[C@@H](Cc1ccc(O)cc1)C(N)=O)[C@@H](C)CC)C(C)C)[C@@H](C)O [Adrenomedullin],Changes in CDAI,"[1]; 4 weeks, n = 16",−71 ± 83
same,Changes in CDAI,"[1]; 6 weeks, n = 14",−72 ± 67
same,Changes in CDAI (primary endpoint),"[1]; 8 weeks, n = 15",−81 ± 73
same,Changes in CDAI,"[1]; 16 weeks, n = 10",−61 ± 51
same,Changes in CDAI,"[1]; 24 weeks, n = 9",−81 ± 46
same,"Changes in CRP levels, fecal calprotectin and FIT versus placebo",[2],no differences
same,AUC(0-t),[3]; 10 ng/kg/min,0.247 ± 0.06 ng·h/mL
same,AUC(0-t),[3]; 15 ng/kg/min,0.441 ± 0.245 ng·h/mL
same,Cmax,[3]; 15 ng/kg/min,0.0653 ± 0.043 ng/mL
same,"Any adverse events, patients (%)","[4]; 10 ng/kg/min, 8 patients",7 (88%)
same,Deaths,"[4]; 10 ng/kg/min, 8 patients",0
same,"Decrease in body weight, patients (%)","[4]; 10 ng/kg/min, 8 patients",0
same,"Dehydration, patients (%)","[4]; 10 ng/kg/min, 8 patients",0
same,"Dizziness, patients (%)","[4]; 10 ng/kg/min, 8 patients",1 (13%)
same,"Fever up, patients (%)","[4]; 10 ng/kg/min, 8 patients",0
same,"Flushing, patients (%)","[4]; 10 ng/kg/min, 8 patients",1 (13%)
same,"Head discomfort, patients (%)","[4]; 10 ng/kg/min, 8 patients",0
same,"Headache, patients (%)","[4]; 10 ng/kg/min, 8 patients",3 (38%)
same,"Increase in transaminase level, patients (%)","[4]; 10 ng/kg/min, 8 patients",0
same,"Lumbago, patients (%)","[4]; 10 ng/kg/min, 8 patients",0
same,"Moderate to severe adverse events, patients (%)","[4]; 10 ng/kg/min, 8 patients",1 (13%)
same,"Nasopharyngitis, patients (%)","[4]; 10 ng/kg/min, 8 patients",1 (13%)
same,"Palpitation, patients (%)","[4]; 10 ng/kg/min, 8 patients",1 (13%)
same,"Rash, patients (%)","[4]; 10 ng/kg/min, 8 patients",1 (13%)
same,"Right bundle branch block, patients (%)","[4]; 10 ng/kg/min, 8 patients",0
same,"Serious adverse events, patients (%)","[4]; 10 ng/kg/min, 8 patients",0
same,"Vomiting, patients (%)","[4]; 10 ng/kg/min, 8 patients",0
same,"Any adverse events, patients (%)","[4]; 15 ng/kg/min, 8 patients",8 (100%)
same,Deaths,"[4]; 15 ng/kg/min, 8 patients",0
same,"Decrease in body weight, patients (%)","[4]; 15 ng/kg/min, 8 patients",0
same,"Dehydration, patients (%)","[4]; 15 ng/kg/min, 8 patients",1 (13%)
same,"Dizziness, patients (%)","[4]; 15 ng/kg/min, 8 patients",0
same,"Fever up, patients (%)","[4]; 15 ng/kg/min, 8 patients",3 (38%)
same,"Flushing, patients (%)","[4]; 15 ng/kg/min, 8 patients",1 (13%)
same,"Head discomfort, patients (%)","[4]; 15 ng/kg/min, 8 patients",1 (13%)
same,"Headache, patients (%)","[4]; 15 ng/kg/min, 8 patients",7 (88%)
same,"Increase in transaminase level, patients (%)","[4]; 15 ng/kg/min, 8 patients",1 (13%)
same,"Lumbago, patients (%)","[4]; 15 ng/kg/min, 8 patients",0
same,"Moderate to severe adverse events, patients (%)","[4]; 15 ng/kg/min, 8 patients",3 (38%)
same,"Nasopharyngitis, patients (%)","[4]; 15 ng/kg/min, 8 patients",2 (25%)
same,"Palpitation, patients (%)","[4]; 15 ng/kg/min, 8 patients",2 (25%)
same,"Rash, patients (%)","[4]; 15 ng/kg/min, 8 patients",1 (13%)
same,"Right bundle branch block, patients (%)","[4]; 15 ng/kg/min, 8 patients",1 (13%)
same,"Vomiting, patients (%)","[4]; 15 ng/kg/min, 8 patients",1 (13%)
same,Changes in blood pressure and pulse rate,"[4]; all groups, throughout the drug administration period, data not shown",did not observe any statistically significant changes
same,"Trough levels of biologics (infliximab, adalimumab) after AM administration",[5],did not change
Infliximab,Annual risk of loss of infliximab response,Crohn's disease,13 % per patient‐year
